In series [1] the test system is Mus musculus. Put plainly: Toxicity in mouse implanted with S180 cells at 50 mg/kg, ip after 2 days. In kind it is organism-based, CCRF S-180. Set-up: dose 50 mg/kg, route intraperitoneal. Particulars: in vivo, 48 h. The method in brief:
(§1)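 Mouse S180 sarcoma transplant model; drug given i.p. daily, with an NS-treated control group (n = 20) and 10 mice per treated group. At the end, animals were euthanized and tumors excised and weighed. Inhibition rate is relative to the control. Body weight and surviving mouse numbers were recorded at the start and end. Significance was set at p < 0.01.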

Series [2] deals with Mus musculus. Put plainly: Effect on body weight in mouse implanted with S180 cells at 50 mg/kg, ip after 2 days. In kind it is functional, CCRF S-180. As to conditions: route intraperitoneal. In short, it runs like this:
as §1

Another series relates to CCRF S-180. Put plainly: Antitumor activity in mouse implanted with S180 cells at 50 mg/kg, ip after 2 days. It counts as functional. Particulars: CCRF S-180, ip, 48 h, route intraperitoneal. In short, it runs like this: as §1

With `O=c1[nH]cc(F)c(=O)[nH]1` [FLUOROURACIL], the figures for the Activity result in the series on Mus musculus [1] and in the series with Mus musculus [2] were “Non-toxic” and 23 g, respectively. The compound also gave an inhibition in vivo at 50 mg/kg in the series on CCRF S-180 of 80.4%.

In general, inhibition in vivo refers to the change of the read-out against control, counted positive when it falls. A low value points to a weak effect.

Source of the values: ChEMBL document CHEMBL1146343, “Synthesis and activity of Combretastatin A-4 analogues: 1,2,3-thiadiazoles as potent antitumor agents” (Bioorg Med Chem Lett, 2007).
